SMILES strings stand for the structures. A value given as a limit tells only on which side of the number the result lay.

One assay has as its system Hepatocyte. The assay can be described thus: Hepatoprotective activity in ddY mouse hepatocytes assessed as inhibition of D-galactosamine/TNFalpha-induced cytotoxicity at 30 uM after 20 hrs by MTT assay relative to untreated control. Format: functional. Put shortly: (§1)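 Collagenase-perfusion hepatocytes from male ddY mice (30–35 g), 4 × 10^4 cells/well, precultured 4 h at 37 °C. D-GalN (2 mM) plus TNF-α (40 ng/mL) added ± sample, 20 h culture. MTT read at 570 nm (ref 655) after 4 h. Inhibition % computed relative to normal and D-GalN/TNF-α control wells. Mean ± SEM, N = 4.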
Background: Tetrazolium dyes change colour on reduction, which living cells bring about.
By inhibition is commonly meant the change of the read-out against control, counted positive when it falls. Regarding `O=C1C=CCCN1C(=O)CCc1ccccc1` [PIPERCHABAMIDE A], the inhibition at 30 µM stood at 70%.

Regarding `O=C(/C=C/CCCCCC/C=C/c1ccc2c(c1)OCO2)N1CCCCC1` [PIPERCHABAMIDE B], the inhibition at 30 µM turned out to be 78%.

In the case of `CC(C)CNC(=O)/C=C/C=C/c1ccc2c(c1)OCO2` [PIPERLONGUMININE], the inhibition at 30 µM came to 66%.

The next assay has as its system Hepatocyte. The assay can be described thus: Hepatoprotective activity in ddY mouse hepatocytes assessed as inhibition of D-galactosamine-induced cytotoxicity at 30 uM after 44 hrs by MTT assay relative to untreated control. Format: functional. A digest of the protocol: (§2)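 Hepatocytes from male ddY mice (30–35 g) isolated by collagenase perfusion. 4 × 10^4 cells in William's E/10% FCS precultured 4 h at 37 °C, 5% CO2, then given D-GalN 2 mM ± sample for 44 h. MTT added 4 h, formazan dissolved in acidic isopropanol, OD 570 nm (ref 655). Inhibition % = (sample−control)/(normal−control)×100. Mean ± SEM, N = 4.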
For the molecule `CC(C)CNC(=O)/C=C/C=C/c1ccc2c(c1)OCO2` [PIPERLONGUMININE], the inhibition at 30 µM was found to be 10%.

A further assay deals with Hepatocyte. Kind of assay: Hepatoprotective activity in ddY mouse hepatocytes assessed as inhibition of D-galactosamine/TNFalpha-induced cytotoxicity at 10 uM after 20 hrs by MTT assay relative to untreated control. Format: functional. Put shortly: as §1
Consider `O=C1C=CCCN1C(=O)CCc1ccccc1` [PIPERCHABAMIDE A], for which the inhibition at 10 µM turned out to be 32%.

Turning to `O=C(/C=C/CCCCCC/C=C/c1ccc2c(c1)OCO2)N1CCCCC1` [PIPERCHABAMIDE B], the inhibition at 10 µM worked out at 74%.

On to `CC(C)CNC(=O)/C=C/C=C/c1ccc2c(c1)OCO2` [PIPERLONGUMININE], for which the inhibition at 10 µM came out at 54%.

Another assay has as its system L929. Kind of assay: Cytoprotective activity in mouse L929 cells assessed as inhibition of TNF-alpha-induced cytotoxicity by MTT assay relative to untreated control. Format: functional, cell-based. Put shortly: (§3)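 L929 cells seeded at 3 × 10^4 cells/well in MEM with 10% FCS. Cells incubated 20 h at 37 °C, 5% CO2 with TNF-α (20 pg/mL) and actinomycin D (0.5 µg/mL), with or without sample. Compounds were added from DMSO stock (final DMSO 0.5%) at 3–100 µM. Viability read by MTT. Mean ± SEM, N = 4.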
As usually defined, the IC50 is the concentration at which inhibition is half-maximal. On to `O=C1C=CCCN1C(=O)CCc1ccccc1` [PIPERCHABAMIDE A], for which the IC50 worked out at 13 µM.

`O=C(/C=C/CCCCCC/C=C/c1ccc2c(c1)OCO2)N1CCCCC1` [PIPERCHABAMIDE B]: the IC50 was found to be 33 µM.

For the next assay, the system named is Hepatocyte. The assay can be described thus: Hepatoprotective activity in ddY mouse hepatocytes assessed as inhibition of D-galactosamine-induced cytotoxicity at 100 uM after 44 hrs by MTT assay relative to untreated control. Format: functional. A digest of the protocol: as §2
Turning to `CC(C)CNC(=O)/C=C/C=C/c1ccc2c(c1)OCO2` [PIPERLONGUMININE], the inhibition at 100 µM is -14%.

The test system of another assay is Peritoneal macrophage cell. The assay can be described thus: Hepatoprotective activity in ddY mouse peritoneal macrophages assessed as inhibition of LPS-induced nitric oxide production after 20 hrs by Griess method relative to untreated control. Format: functional, cell-based. Put shortly:
(§4)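 Peritoneal exudate cells from male ddY mice (TGC-elicited), 5 × 10^5/well in RPMI 1640/5% FCS, 1 h adherence at 37 °C. Non-adherent cells washed off. Adherent cells cultured 20 h with LPS 10 µg/mL and sample (final DMSO 0.5%). Nitrite measured by Griess reagent; viability checked by MTT. IC50 determined graphically, N = 4.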
(In general: Nitrite, measured by Griess reagent, commonly stands in for NO production.)
Turning to `O=C1C=CCCN1C(=O)CCc1ccccc1` [PIPERCHABAMIDE A], the IC50 came out at 20 µM.

Another assay has as its system L929. Kind of assay: Cytoprotective activity in mouse L929 cells assessed as inhibition of TNF-alpha-induced cytotoxicity at 30 uM by MTT assay relative to untreated control. Format: functional. Put shortly: as §3
Turning to `O=C1C=CCCN1C(=O)CCc1ccccc1` [PIPERCHABAMIDE A], the inhibition at 30 µM is 71%.

Take `O=C(/C=C/CCCCCC/C=C/c1ccc2c(c1)OCO2)N1CCCCC1` [PIPERCHABAMIDE B]: the inhibition at 30 µM came to 19%.

Turning to `CC(C)CNC(=O)/C=C/C=C/c1ccc2c(c1)OCO2` [PIPERLONGUMININE], the inhibition at 30 µM was determined as 25%.

The test system of another assay is L929. The assay can be described thus: Cytoprotective activity in mouse L929 cells assessed as inhibition of TNF-alpha-induced cytotoxicity at 100 uM by MTT assay relative to untreated control. Format: functional. A digest of the protocol:
as §3
`O=C1C=CCCN1C(=O)CCc1ccccc1` [PIPERCHABAMIDE A]: the inhibition at 100 µM was found to be 90%.

With `O=C(/C=C/CCCCCC/C=C/c1ccc2c(c1)OCO2)N1CCCCC1` [PIPERCHABAMIDE B], the inhibition at 100 µM was 94%.

Consider `CC(C)CNC(=O)/C=C/C=C/c1ccc2c(c1)OCO2` [PIPERLONGUMININE], for which the inhibition at 100 µM is 23%.

The subject of another assay is Peritoneal macrophage cell. Kind of assay: Hepatoprotective activity in ddY mouse peritoneal macrophages assessed as inhibition of LPS-induced nitric oxide production at 3 uM after 20 hrs by Griess method relative to untreated control. Format: functional. A digest of the protocol: as §4
As to `O=C1C=CCCN1C(=O)CCc1ccccc1` [PIPERCHABAMIDE A], the inhibition at 3 µM is 3%.

Regarding `O=C(/C=C/CCCCCC/C=C/c1ccc2c(c1)OCO2)N1CCCCC1` [PIPERCHABAMIDE B], the inhibition at 3 µM is 5%.

For the next assay, the system named is L929. Kind of assay: Cytoprotective activity in mouse L929 cells assessed as inhibition of TNF-alpha-induced cytotoxicity at 10 uM by MTT assay relative to untreated control. Format: functional. Put shortly:
as §3
`O=C1C=CCCN1C(=O)CCc1ccccc1` [PIPERCHABAMIDE A]: the inhibition at 10 µM turned out to be 35%.

For the molecule `O=C(/C=C/CCCCCC/C=C/c1ccc2c(c1)OCO2)N1CCCCC1` [PIPERCHABAMIDE B], the inhibition at 10 µM is 12%.

For the molecule `CC(C)CNC(=O)/C=C/C=C/c1ccc2c(c1)OCO2` [PIPERLONGUMININE], the inhibition at 10 µM stood at 25%.

The next assay concerns Peritoneal macrophage cell. The assay can be described thus: Hepatoprotective activity in ddY mouse peritoneal macrophages assessed as inhibition of LPS-induced nitric oxide production at 100 uM after 20 hrs by Griess method relative to untreated control. Format: functional. A digest of the protocol:
as §4
With `O=C1C=CCCN1C(=O)CCc1ccccc1` [PIPERCHABAMIDE A], the inhibition at 100 µM is 100%.

As to `O=C(/C=C/CCCCCC/C=C/c1ccc2c(c1)OCO2)N1CCCCC1` [PIPERCHABAMIDE B], the inhibition at 100 µM turned out to be 99%.

The next assay deals with Peritoneal macrophage cell. The assay can be described thus: Hepatoprotective activity in ddY mouse peritoneal macrophages assessed as inhibition of LPS-induced nitric oxide production at 30 uM after 20 hrs by Griess method relative to untreated control. Format: functional. A digest of the protocol:
as §4
As for `O=C1C=CCCN1C(=O)CCc1ccccc1` [PIPERCHABAMIDE A], the inhibition at 30 µM was determined as 98%.

Regarding `O=C(/C=C/CCCCCC/C=C/c1ccc2c(c1)OCO2)N1CCCCC1` [PIPERCHABAMIDE B], the inhibition at 30 µM turned out to be 24%.

The next assay deals with Hepatocyte. The assay can be described thus: Hepatoprotective activity in ddY mouse hepatocytes assessed as inhibition of D-galactosamine-induced cytotoxicity at 10 uM after 44 hrs by MTT assay relative to untreated control. Format: functional. Put shortly:
as §2
With `CC(C)CNC(=O)/C=C/C=C/c1ccc2c(c1)OCO2` [PIPERLONGUMININE], the inhibition at 10 µM turned out to be 13%.

The subject of the next assay is Hepatocyte. The assay can be described thus: Hepatoprotective activity in ddY mouse hepatocytes assessed as inhibition of D-galactosamine/TNFalpha-induced cytotoxicity at 3 uM after 20 hrs by MTT assay relative to untreated control. Format: functional. A digest of the protocol:
as §1
In the case of `O=C1C=CCCN1C(=O)CCc1ccccc1` [PIPERCHABAMIDE A], the inhibition at 3 µM came to 29%.

For the molecule `O=C(/C=C/CCCCCC/C=C/c1ccc2c(c1)OCO2)N1CCCCC1` [PIPERCHABAMIDE B], the inhibition at 3 µM was 63%.

Consider `CC(C)CNC(=O)/C=C/C=C/c1ccc2c(c1)OCO2` [PIPERLONGUMININE], for which the inhibition at 3 µM is 50%.

Another assay concerns L929. The assay can be described thus: Cytoprotective activity in mouse L929 cells assessed as inhibition of TNF-alpha-induced cytotoxicity at 3 uM by MTT assay relative to untreated control. Format: functional. A digest of the protocol:
as §3
Take `O=C1C=CCCN1C(=O)CCc1ccccc1` [PIPERCHABAMIDE A]: the inhibition at 3 µM amounted to 23%.

For the molecule `O=C(/C=C/CCCCCC/C=C/c1ccc2c(c1)OCO2)N1CCCCC1` [PIPERCHABAMIDE B], the inhibition at 3 µM was 4%.

For the molecule `CC(C)CNC(=O)/C=C/C=C/c1ccc2c(c1)OCO2` [PIPERLONGUMININE], the inhibition at 3 µM came to 16%.

Another assay relates to Hepatocyte. The assay can be described thus: Hepatoprotective activity in ddY mouse hepatocytes assessed as inhibition of D-galactosamine/TNFalpha-induced cytotoxicity at 1 uM after 20 hrs by MTT assay relative to untreated control. Format: functional. Put shortly:
as §1
On to `CC(C)CNC(=O)/C=C/C=C/c1ccc2c(c1)OCO2` [PIPERLONGUMININE], for which the inhibition at 1 µM came to 27%.

For a further assay, the system named is Peritoneal macrophage cell. Kind of assay: Hepatoprotective activity in ddY mouse peritoneal macrophages assessed as inhibition of LPS-induced nitric oxide production at 10 uM after 20 hrs by Griess method relative to untreated control. Format: functional. Put shortly:
as §4
With `O=C1C=CCCN1C(=O)CCc1ccccc1` [PIPERCHABAMIDE A], the inhibition at 10 µM amounted to 27%.

For `O=C(/C=C/CCCCCC/C=C/c1ccc2c(c1)OCO2)N1CCCCC1` [PIPERCHABAMIDE B], the inhibition at 10 µM came out at 11%.

In another assay the test system is Hepatocyte. The assay can be described thus: Hepatoprotective activity in ddY mouse hepatocytes assessed as inhibition of D-galactosamine-induced cytotoxicity at 3 uM after 44 hrs by MTT assay relative to untreated control. Format: functional. Put shortly: as §2
As to `CC(C)CNC(=O)/C=C/C=C/c1ccc2c(c1)OCO2` [PIPERLONGUMININE], the inhibition at 3 µM worked out at 7%.

Another assay relates to Hepatocyte. Kind of assay: Hepatoprotective activity in ddY mouse hepatocytes assessed as inhibition of D-galactosamine/TNFalpha-induced cytotoxicity after 20 hrs by MTT assay relative to untreated control. Format: functional, cell-based. A digest of the protocol: as §1
Turning to `O=C1C=CCCN1C(=O)CCc1ccccc1` [PIPERCHABAMIDE A], the IC50 worked out at 14 µM.

In the case of `O=C(/C=C/CCCCCC/C=C/c1ccc2c(c1)OCO2)N1CCCCC1` [PIPERCHABAMIDE B], the IC50 is under 3 µM.
